# Published values from different studies.
# Lines come from different studies, so protocols differ.
# Target: Mitogen-activated protein kinase kinase kinase 11 (MAP3K11, Homo sapiens, UniProt Q16584)
SMILES,effect on,action,method,tested at,endpoint,result
Cc1nn(C)cc1-c1nc2c(N3CCN(Cc4ccc(Cl)cc4)CC3)c(Cl)cnc2[nH]1,binding,,competition with immobilised ligand,1 µM,remaining binding,9.8%
Nc1ncc(-c2nc(N3CCOCC3)nc(N3CCOCC3)n2)c(C(F)F)n1,binding,,competition with immobilised ligand,10 µM,remaining binding,47%
Cn1cncc1[C@](O)(COc1ccc(C#N)cc1-c1ccc(OC(F)(F)F)cc1)c1ccc(C#N)cc1,cell-free assay,,competition with immobilised ligand,1 µM,remaining binding,86%
Cn1cc(-c2cc(F)cc(N3CCn4c(cc5c4CCCC5)C3=O)c2CO)cc(Nc2ccc(N3CCN(C4COC4)CC3)cn2)c1=O,enzyme activity,inhibitor,,0.1 µM,inhibition,0%
N#CC1(c2ccccn2)CCN(Cc2cc(C(=O)O)c(=O)n3ccccc23)CC1,cell-free assay,,competition with immobilised ligand,1 µM,remaining binding,100%
O=c1[nH]c2ccccc2n1C1CCN(Cc2ccc(-c3[nH]c4cc5ncnc5cc4nc3-c3ccccc3)cc2)CC1,cell-free assay,,,0.5 µM,remaining signal,94.6%
Cn1cc(-c2cccc(N3CCc4c(sc5c4CC(C)(C)C5)C3=O)c2CO)cc(Nc2ccncn2)c1=O,enzyme activity,inhibitor,,1 µM,inhibition,-4%
COc1ncccc1-c1cnn2ccc(N3CCN(C(=O)OC(C)C)CC3)nc12,binding,,competition with immobilised ligand,1 µM,remaining binding,76%
CC(C)(C)c1cc(C=C(C#N)C#N)cc(Br)c1O,enzyme activity,inhibitor,,0.5 µM,remaining activity,97.4%
